# Screening results as filed in PubChem BioAssay.
# Compounds with a hit are over-represented: about 1.4% of the library has one in this group of screens.
# DAGLB inh: blocks human DAGLB lipase activity; Q8NCG7; HEK293T DAGLB membrane lysate, EnzChek fluorogenic substrate; inhibition, % at 5.17 µM; 0.059% of 340,000 active; AID 504411; in the data active = inhibition above about 34%;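 note: 0% = enzyme with vehicle and 100% = wells lacking enzyme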
# TAG inh: reduces triacylglycerol accumulation in H9c2 cells | Nile Red lipid (TAG) fluorescence; cells loaded with 200 µM oleic acid | inhibition, % at 12.5 µM | 0.66% of 230,000 active;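 active = pattern-corrected inhibition of lipid staining of at least 50% with the nuclear-stain viability signal not falling by more than 50%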;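 note: 0% = DMSO wells and 100% = triacsin C control wells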
# DDE Tn6 FP inh: disrupts Tn6 cyclic peptide binding to fibrin D-Dimer-E complex. P02675. AID 720509. 0.21% of 370,000 active. Fibrin DD(E) TRITC-Tn6 fluorescence polarization displacement. inhibition, % at 8.3 µM;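 active = inhibition above a per-campaign cutoff: mean of compounds within control limits plus 3 SD, cut at about 15% in these data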;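 note: 0% = median of all compound wells on the plate and 100% = blocking peptide control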
# Target sequence (P02675 whole entry, looked up): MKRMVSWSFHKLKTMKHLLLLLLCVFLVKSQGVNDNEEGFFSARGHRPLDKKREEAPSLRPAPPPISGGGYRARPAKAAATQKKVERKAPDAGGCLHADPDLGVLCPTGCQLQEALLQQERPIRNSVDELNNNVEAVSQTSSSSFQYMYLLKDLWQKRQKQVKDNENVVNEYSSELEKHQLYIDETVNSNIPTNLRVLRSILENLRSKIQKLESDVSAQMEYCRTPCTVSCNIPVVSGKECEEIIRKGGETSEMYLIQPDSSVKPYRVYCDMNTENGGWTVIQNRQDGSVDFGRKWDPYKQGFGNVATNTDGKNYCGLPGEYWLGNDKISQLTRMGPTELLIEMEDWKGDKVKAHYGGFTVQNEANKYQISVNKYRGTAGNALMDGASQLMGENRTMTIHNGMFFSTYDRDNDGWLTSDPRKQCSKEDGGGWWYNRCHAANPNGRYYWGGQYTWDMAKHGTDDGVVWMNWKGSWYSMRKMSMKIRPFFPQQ
# Cardio protect: protects H9c2 cardiomyocytes from peroxide injury; 0.63% of 360,000 active; H2O2 injury protection, ATPLite, 2 h; protection from H2O2 cell death, % at 20 µM;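 active = compounds giving at least 50% protection of heart cells from peroxide-induced death in the single-dose screen, raw or plate-pattern-corrected value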;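 note: 0% = DMSO wells with peroxide and 100% = DMSO wells without peroxide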
# MT1-MMP act inh: MT1-MMP (human) activation inhibition; HT1080 RFP-PRO-GFP cells, GFP/RFP ratio fluorescence, overnight; percent of plate control window, DMSO zero; 0.061% of 360,000 active; AID 651647; P50281; GFP/RFP ratio change, % at 20 µM;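 active = GFP/RFP ratio change of at least 30% with cell ATP level not reduced by more than half and red fluorescence within 50% of control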
#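 Assay system: HT1080 cells carrying an RFP-PRO-GFP reporter | Dosing: Single dose of 20 µM compound, 1% DMSO final | Incubation: Cells overnight before dosing, compound overnight, 37 °C, 5% CO2 | Evaluation: GFP/RFP fluorescence ratio | Control set: DMSO and RFP-L50D-GFP cell wells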
# Tn7 DDE FP: DD(E)-Tn7 binding inhibition, primary FP screen. P02675. FP displacement of FITC-Tn7 peptide from fibrin DD(E); 0% = median of compound wells per plate. inhibition, % at 8.3 µM. 0.13% of 370,000 active;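 active = inhibition above the mean of compounds falling within the control limits plus 3 SD of them, cut at about 14% in these data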;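 note: 0% = plate median of compound wells and 100% = 10 µM Aha-Tn7 peptide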
#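 system = human fibrin DD(E) protein | quantity = DD(E) 2 µM final | medium = Tris/NaCl/CaCl2 buffer, pH 7.8 | also added = labelled Tn7 tracer, 0.1 µM | compound dosing = single point at 8.3 µM | timing = compound with protein 10 min, then 3 h after probe, room temperature | signal = FP measurement | benchmarks = Aha-Tn7 high control | repeats = one replicate per compound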
# Active calls of the source: *; / = no result shown.
SMILES,DAGLB inh,TAG inh,DDE Tn6 FP inh,Cardio protect,MT1-MMP act inh,Tn7 DDE FP
O=[N+]([O-])c1ccc(N=Nc2ccc(O)c3ccccc23)cc1,16.2,55.9*,/,-26.2,-13.8,/
COc1ccc(OC)c(S(=O)(=O)N(CC(=O)NC2CCC(C)CC2)c2cc(C)cc(C)c2)c1 (centres undefined),/,/,0.5,/,/,0.0
CCN(CC)c1cccc(OC2=NS(=O)(=O)c3ccccc32)c1,0.6,-9.1,111.0*,-1.5,72.5,4.5
O=C(NNC(=O)c1csc(-c2cccs2)n1)c1ccc(Cl)cc1,/,-16.4,-1.4,15.0,6.2,-3.8
CCOCCCNC(=O)CCC(=O)NNc1nc2ccccc2c2nc(-c3ccccc3)nn12,0.6,/,8.2,53.7*,6.9,2.2
COc1ccc(OC)c(Nc2cc3ccccc3c(=O)[nH]2)c1,-5.3,27.8,-2.0,53.6*,-33.8,0.5
COc1ccc(/C=N\NC(=O)c2cc(O)c(O)c(O)c2)cc1COc1ccc(C(=O)OCC(C)C)cc1,12.0,/,-26.0,52.6*,1.9,-10.6
O=C(Cc1ccccc1)NNc1c2ccccc2nc2ccccc12,7.5,-15.3,-3.2,10.4,7.2,2.0
COc1ccc(NC(=O)CCCc2nc3ccccc3c(=O)[nH]2)cc1Cl,1.0,-0.5,2.1,57.4*,0.4,4.8
CCOc1cc(CNc2ccc(N3CCOCC3)cc2)cc(Br)c1OCC,2.2,/,5.5,-11.6,6.1,1.6
Cc1ccc(/C=C/C(=O)c2ccccc(=O)c2O)cc1C,9.6,/,-5.2,75.4*,-11.2,1.4
C/C(=N\OC(=O)Nc1ccc(Cl)cc1)c1ccc(F)c(F)c1,-1.2,/,5.2,-4.9,-0.1,7.6
O=C(OC12CCCN(C1)/C(=C/c1ccccc1)C2)c1ccc(F)cc1 (centres undefined),/,/,1.4,/,/,-5.8
O=C(NCCCc1ccccc1)C1CCN(c2nc(-c3ccc(Br)cc3)cs2)CC1,/,/,-6.3,/,/,-2.2
CC12CCC(C(=O)N(CSC(=S)N/N=C\c3ccccc3O)C1=O)C2(C)C (centres undefined),12.3,-10.5,-2.0,52.5*,-0.8,-2.9
Cc1ccc(NC2=Nc3ccccc3N3C2=Nc2c(c(C)nn2-c2ccccc2)C3c2ccc(O)c(O)c2)cc1 (centres undefined),9.1,109.5*,-2.2,49.2,-3.7,6.6
CCn1cc(C(=O)N2CCc3ccccc32)c(=O)c2cc(S(=O)(=O)N(C)C3CCCCC3)ccc21,3.5,/,5.8,63.2*,-3.5,-4.2
COc1ccc(C2CC(=O)C(c3ccccc3)=CN2Cc2ccccc2)cc1 (centres undefined),/,/,1.1,/,/,-5.4
COc1cccc(/C=N/NC(=O)CNC(=O)c2ccc3c(c2)OCCO3)c1O,-0.7,/,-10.0,65.8*,2.9,-7.2
Cc1cc(NC(=O)C2CCCCC2)nc2c1c(=O)oc1ccccc12,-0.8,10.2,5.6,101.0*,-11.2,3.4
COc1ccc(Cc2nnc(SCC(=O)Nc3ccc(C)cc3)n(N)c2=O)cc1,3.7,58.9*,-1.7,3.5,-0.5,-3.1
CC(C)C(Cl)=NOC(=O)Nc1ccc(F)cc1,-3.3,8.3,19.6*,-18.2,8.7,-3.7
COc1cccc(/C=N/NC(=O)CNC(=O)C2COc3ccccc3O2)c1O (centres undefined),4.4,-2.8,-0.9,66.1*,1.6,1.3
CCn1c(Cc2cccs2)nnc1SCC(=O)c1ccc(Cl)cc1,/,/,3.0,/,/,-7.9
COc1ccc(/C=N/NC(=O)c2cccnc2)cc1CN1CCc2ccccc2C1,/,5.4,-5.5,69.4*,5.4,3.2
